# PubChem BioAssay AID1257 (The Scripps Research Institute Molecular Screening Center, 2008)
# Some of the results follow. A number with no mark means an inactive call. Active and inactive are the calls of the source.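 How the source made its calls: active means mean inhibition of triplicate wells above the hit cutoff set in the primary screen (cut at about 17% in these data); inactive means the rest.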
# Target: Neuropeptide Y receptor type 2 (Homo sapiens) (UniProt P49146)
# Test: blockers of human NPY-Y2 signalling – HEK293-CNG cells, membrane potential fluorescence, triplicate, confirmation (AID 1257);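 further: 0% = DMSO with NPY challenge and 100% = BIIE0246 high control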
# Details: HEK293 NPY-Y2 CNG channel, at 2.8 µM, stronger effect = higher value
# Outline: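 assay system = NPY-Y2 HEK293-CNG cells | times = NPY exposure 60 min at room temperature | technique = voltage-sensitive dye fluorescence | read-out = 30-min to baseline fluorescence ratio, control-normalized | control set = high BIIE0246, low DMSO | repeats = three replicates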
# Sequence of Neuropeptide Y receptor type 2 (Homo sapiens) (P49146 whole entry, looked up): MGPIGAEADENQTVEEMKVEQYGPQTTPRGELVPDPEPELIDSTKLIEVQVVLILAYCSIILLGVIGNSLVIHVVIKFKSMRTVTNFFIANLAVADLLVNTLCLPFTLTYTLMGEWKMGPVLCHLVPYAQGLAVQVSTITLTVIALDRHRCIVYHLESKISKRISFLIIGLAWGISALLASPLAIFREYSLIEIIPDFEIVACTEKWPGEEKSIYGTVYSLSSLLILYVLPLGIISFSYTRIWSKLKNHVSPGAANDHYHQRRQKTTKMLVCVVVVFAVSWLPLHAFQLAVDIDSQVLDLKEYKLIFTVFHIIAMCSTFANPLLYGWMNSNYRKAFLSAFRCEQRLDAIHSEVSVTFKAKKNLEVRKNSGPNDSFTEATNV
row,SMILES,inhibition
1,O=S(=O)(Cc1cc(Sc2ccccc2)nc(-c2ccccc2)n1)c1ccccc1,7.19%
2,Cc1ccccc1N1CCN(CCCOc2ccc3c(C)cc(=O)oc3c2)CC1,21.9% (active)
3,COc1ccc(/C=C/C(=O)NC(=S)NN2CCCCC2c2cccnc2)cc1 (centres undefined),63.5% (active)
4,COc1ccc(/C(N)=N/OC(=O)CCCc2ccccc2)cc1,8.36%
5,c1ccc(-c2cc3c(NCC4COc5ccccc5O4)ncnc3s2)cc1 (centres undefined),15.2%
6,O=C(Nc1nnc(SCc2c(Cl)cccc2Cl)s1)C1CCCO1 (centres undefined),15.9%
7,N=c1n(Cc2ccc(Cl)cc2)c2ccccc2n1CC(O)c1ccco1 (centres undefined),17.8% (active)
8,COc1ccc(-c2noc(COc3ccc(Cl)c(C)c3)n2)cc1,32.4% (active)
9,COc1cccc(-c2ccc(C#N)c(SCC(=O)NCCc3ccc(Cl)cc3)n2)c1,23.6% (active)
10,CCOC(=O)C(C)Sc1nc2ccccc2c(=O)n1CC1CCCCC1 (centres undefined),8.48%
11,COc1ccc(-c2nc3ccccc3n2CCC(C)C)cc1OC,7.79%
12,O=C(Oc1ccccc1)Oc1ccc2c(c1)oc(=O)c1ccccc12,6.38%
13,Cc1cc(C)nc(-n2ncc3c2CC(c2ccc(C(C)C)cc2)CC3=O)n1 (centres undefined),24.2% (active)
14,Cc1cccc(OCC(O)Cn2c(=N)n(CCN3CCOCC3)c3ccccc32)c1 (centres undefined),6.36%
15,COc1ccc(NC(=O)/C(Cl)=C(/Cl)S(=O)Cc2ccc(C)cc2)cn1 (centres undefined),60.8% (active)
16,CCCCC(O)(CCCC)C(=O)NN(C(=O)CCl)c1ccccc1,6.12%
17,N#Cc1ccc(N2Cc3ccccc3/C2=N/C(=O)Nc2ccc(Cl)cc2)cc1,144% (active)

row,SMILES,inhibition
1,COC(=O)c1ccc(CSc2nc3cc(Cl)ccc3o2)cc1,12.9%
2,Cc1ccc(C2=NN(C)c3nc4ccccc4n3C2)cc1,4.08%
3,C=CCNCCCCOc1ccccc1,-1.34%
4,Cc1ccc(NC(=O)CN2CCC3(O)CCCCC3C2c2ccc3c(c2)OCO3)c(C)c1 (centres undefined),7.05%
5,CCCCCNC(=O)Cc1ccc(OC)cc1,-1.6%
6,Cc1cc(C(=O)OCC(=O)N2c3ccccc3NC(=O)C2(C)C)c(C)n1-c1ccccc1,17.1%
7,CCOc1ccc(C(O)Cn2c(=N)n(CCN3CCCCC3)c3ccccc32)cc1 (centres undefined),14.8%
8,Cc1ccc(CCC(=O)Nc2ncc(Cc3cc(Cl)ccc3Cl)s2)o1,28.3% (active)
9,CCCc1nc(SCC(=O)Nc2ccccc2OC)c2c(=O)n(C)c(=O)n(C)c2n1,9.29%
10,O=C(CC(O)(C(F)(F)F)C(F)(F)F)Nc1ccc(Cl)c(Cl)c1,8.21%
11,O=C1CC(c2cccc(Cl)c2)CC(O)=C1C=Nc1ccccc1 (centres undefined),16.5%
12,CCOc1ccc(S(=O)(=O)N/N=C(\C)c2ccc(Cl)c(Cl)c2Cl)cc1,16%
13,Cc1ccccc1OC(=O)Cn1c(C(F)(F)F)nc2ccccc21,3.55%
14,Cc1ccc(S(=O)(=O)N(Cc2ccc(Cl)cc2)c2ccccc2C(=O)NCc2cccnc2)cc1,21.4% (active)
15,CC12CN(Cc3ccccc3)CC(C)(CN(Cc3ccccc3)C1)C2=NO,10.7%
16,N#Cc1ccc(C(c2nnnn2CCc2ccccc2)N2CCCCCC2)cc1 (centres undefined),7.32%
17,CN(C)Cc1ccc(F)cc1Sc1cc(Cl)ccc1Cl,9.81%
